Measurements as given in ChEMBL document CHEMBL2375229, “Synthesis and biological activities of some novel aminomethyl derivatives of 4-substituted-5-(2-thienyl)-2,4-dihydro-3H-1,2,4-triazole-3-thiones” (2013).
Converted amounts (≈) assume the structure as drawn.

The compounds below were run on Radical scavenging activity (assay: Antioxidant activity of the compound assessed as DPPH free radical scavenging activity at 187.5 uM after 60 mins by spectrophotometric analysis relative to control).
Format: functional
Outline: (§1)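 DPPH• and sample stocks made in DMSO. DPPH• mixed with sample at several concentrations and brought to 4.0 mL in DMSO. Incubated 60 min at 25 °C in the dark, then absorbance read at 517 nm with solvent correction. Scavenging % = (A0−As)/A0×100 against a DPPH-only control. Ascorbic acid standard. Mean ± SD, n = 3.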

SMILES | inhibition
CC1CCN(Cn2nc(-c3cccs3)n(-c3ccccc3)c2=S)CC1 | 61.1%
CCn1c(-c2cccs2)nn(CN2CCN(c3ccccc3)CC2)c1=S | 72.7%
CCn1c(-c2cccs2)nn(CN2CCC(C)CC2)c1=S | 65.2%

These compounds were tested on Klebsiella pneumoniae (assay: Antibacterial activity against Klebsiella pneumoniae assessed as growth inhibition after 3 to 4 days by serial plate dilution method).
Format: functional
Outline: (§2)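 Serial dilution in Mueller-Hinton broth adjusted to pH 5.0 with phosphate buffer. Standardized bacterial suspension inoculated, 16-18 h at 37 °C. Agar-well plates also used: compounds in DMSO added to punched wells, DMSO solvent control, triplicate plates held at 37 °C for 3–4 days. MIC taken as lowest concentration with no visible growth. Range tested 1.56–25 µg/mL. Ciprofloxacin standard.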

MIC | SMILES
3.12 µg/mL (≈ 8.42 µM) | CC1CCN(Cn2nc(-c3cccs3)n(-c3ccccc3)c2=S)CC1
6.25 µg/mL (≈ 16.2 µM) | CCn1c(-c2cccs2)nn(CN2CCN(c3ccccc3)CC2)c1=S
3.12 µg/mL (≈ 9.67 µM) | CCn1c(-c2cccs2)nn(CN2CCC(C)CC2)c1=S

SMILES | MIC
O=C(O)c1cn(C2CC2)c2cc(N3CCNCC3)c(F)cc2c1=O [CIPROFLOXACIN] | 6.25 µg/mL (≈ 18.9 µM)

These compounds were tested on Radical scavenging activity (assay: Antioxidant activity of the compound assessed as DPPH free radical scavenging activity at 250 uM after 60 mins by spectrophotometric analysis relative to control).
Format: functional
Outline: as §1

SMILES | inhibition
CC1CCN(Cn2nc(-c3cccs3)n(-c3ccccc3)c2=S)CC1 | 66.9%
CCn1c(-c2cccs2)nn(CN2CCN(c3ccccc3)CC2)c1=S | 82.5%
CCn1c(-c2cccs2)nn(CN2CCC(C)CC2)c1=S | 67.6%

Each compound was assayed on Trichophyton mentagrophytes (assay: Antifungal activity against Trichophyton mentagrophytes assessed as growth inhibition after 3 to 4 days by serial plate dilution method).
Format: functional
Outline: (§3)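 Agar of peptone, D-glucose and agar at pH 5.7, lawned with saline spore suspension and dried 1 h at 37 °C. Compounds in DMSO added to punched wells, DMSO solvent control. Triplicate plates held at 37 °C for 3–4 days. […] Ciclopiroxolamine standard.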

MIC | SMILES
3.12 µg/mL | Cc1cc(C2CCCCC2)n(O)c(=O)c1.NCCO [CICLOPIROX OLAMINE]
6.25 µg/mL (≈ 19.4 µM) | CCn1c(-c2cccs2)nn(CN2CCC(C)CC2)c1=S

Continued, compound first:

SMILES | MIC
CC1CCN(Cn2nc(-c3cccs3)n(-c3ccccc3)c2=S)CC1 | 6.25 µg/mL (≈ 16.9 µM)
CCn1c(-c2cccs2)nn(CN2CCN(c3ccccc3)CC2)c1=S | 3.12 µg/mL (≈ 8.09 µM)

What follows are compounds tested on Staphylococcus aureus (assay: Antibacterial activity against Staphylococcus aureus ATCC 25923 assessed as growth inhibition after 3 to 4 days by serial plate dilution method).
Format: functional
Outline: as §2

MIC | SMILES
1.56 µg/mL (≈ 4.21 µM) | CC1CCN(Cn2nc(-c3cccs3)n(-c3ccccc3)c2=S)CC1
6.25 µg/mL (≈ 16.2 µM) | CCn1c(-c2cccs2)nn(CN2CCN(c3ccccc3)CC2)c1=S
1.56 µg/mL (≈ 4.84 µM) | CCn1c(-c2cccs2)nn(CN2CCC(C)CC2)c1=S

SMILES | MIC
O=C(O)c1cn(C2CC2)c2cc(N3CCNCC3)c(F)cc2c1=O [CIPROFLOXACIN] | 3.12 µg/mL (≈ 9.42 µM)

What follows are compounds tested on Radical scavenging activity (assay: Antioxidant activity of the compound assessed as DPPH free radical scavenging activity at 312.5 uM after 60 mins by spectrophotometric analysis relative to control).
Format: functional
Outline: as §1

SMILES | inhibition
CCn1c(-c2cccs2)nn(CN2CCN(c3ccccc3)CC2)c1=S | 90.2%
CCn1c(-c2cccs2)nn(CN2CCC(C)CC2)c1=S | 71.3%

These compounds were tested on Escherichia coli (assay: Antibacterial activity against Escherichia coli ATCC 25922 assessed as growth inhibition after 3 to 4 days by serial plate dilution method).
Format: functional
Outline: as §2

MIC | SMILES
3.12 µg/mL (≈ 8.42 µM) | CC1CCN(Cn2nc(-c3cccs3)n(-c3ccccc3)c2=S)CC1
12 µg/mL (≈ 31.1 µM) | CCn1c(-c2cccs2)nn(CN2CCN(c3ccccc3)CC2)c1=S
3.12 µg/mL (≈ 9.67 µM) | CCn1c(-c2cccs2)nn(CN2CCC(C)CC2)c1=S

These compounds were tested on Aspergillus flavus (assay: Antifungal activity against Aspergillus flavus NCIM 524 assessed as growth inhibition after 3 to 4 days by serial plate dilution method).
Format: functional
Outline: as §3

MIC | SMILES
3.12 µg/mL | Cc1cc(C2CCCCC2)n(O)c(=O)c1.NCCO [CICLOPIROX OLAMINE]
6.25 µg/mL (≈ 19.4 µM) | CCn1c(-c2cccs2)nn(CN2CCC(C)CC2)c1=S

The next lines start with the compound.

SMILES | MIC
CC1CCN(Cn2nc(-c3cccs3)n(-c3ccccc3)c2=S)CC1 | 6.25 µg/mL (≈ 16.9 µM)
CCn1c(-c2cccs2)nn(CN2CCN(c3ccccc3)CC2)c1=S | 3.12 µg/mL (≈ 8.09 µM)

Each compound was assayed on Aspergillus fumigatus (assay: Antifungal activity against Aspergillus fumigatus NCIM 902 assessed as growth inhibition after 3 to 4 days by serial plate dilution method).
Format: functional
Outline: as §3

MIC | SMILES
6.25 µg/mL | Cc1cc(C2CCCCC2)n(O)c(=O)c1.NCCO [CICLOPIROX OLAMINE]
12 µg/mL (≈ 37.2 µM) | CCn1c(-c2cccs2)nn(CN2CCC(C)CC2)c1=S

The remaining lines, values behind:

SMILES | MIC
CC1CCN(Cn2nc(-c3cccs3)n(-c3ccccc3)c2=S)CC1 | 12 µg/mL (≈ 32.4 µM)
CCn1c(-c2cccs2)nn(CN2CCN(c3ccccc3)CC2)c1=S | 6.25 µg/mL (≈ 16.2 µM)

The compounds below were run on Pseudomonas aeruginosa (assay: Antibacterial activity against Pseudomonas aeruginosa ATCC 27853 assessed as growth inhibition after 3 to 4 days by serial plate dilution method).
Format: functional
Outline: as §2

MIC | SMILES
3.12 µg/mL (≈ 8.42 µM) | CC1CCN(Cn2nc(-c3cccs3)n(-c3ccccc3)c2=S)CC1
12 µg/mL (≈ 31.1 µM) | CCn1c(-c2cccs2)nn(CN2CCN(c3ccccc3)CC2)c1=S
3.12 µg/mL (≈ 9.67 µM) | CCn1c(-c2cccs2)nn(CN2CCC(C)CC2)c1=S

Each compound was assayed on Talaromyces marneffei (assay: Antifungal activity against Penicillium marneffei assessed as growth inhibition after 3 to 4 days by serial plate dilution method).
Format: functional
Outline: as §3

MIC | SMILES
6.25 µg/mL | Cc1cc(C2CCCCC2)n(O)c(=O)c1.NCCO [CICLOPIROX OLAMINE]
12 µg/mL (≈ 37.2 µM) | CCn1c(-c2cccs2)nn(CN2CCC(C)CC2)c1=S

Further lines, the compound ahead of its results:

SMILES | MIC
CC1CCN(Cn2nc(-c3cccs3)n(-c3ccccc3)c2=S)CC1 | 12 µg/mL (≈ 32.4 µM)
CCn1c(-c2cccs2)nn(CN2CCN(c3ccccc3)CC2)c1=S | 6.25 µg/mL (≈ 16.2 µM)

The compounds below were run on Radical scavenging activity (assay: Antioxidant activity of the compound assessed as DPPH free radical scavenging activity at 125 uM after 60 mins by spectrophotometric analysis relative to control).
Format: functional
Outline: as §1

SMILES | inhibition
CC1CCN(Cn2nc(-c3cccs3)n(-c3ccccc3)c2=S)CC1 | 51.1%
CCn1c(-c2cccs2)nn(CN2CCN(c3ccccc3)CC2)c1=S | 63.1%
CCn1c(-c2cccs2)nn(CN2CCC(C)CC2)c1=S | 52.5%

These compounds were tested on Radical scavenging activity (assay: Antioxidant activity of the compound assessed as DPPH free radical scavenging activity at 62.5 uM after 60 mins by spectrophotometric analysis relative to control).
Format: functional
Outline: as §1

SMILES | inhibition
CC1CCN(Cn2nc(-c3cccs3)n(-c3ccccc3)c2=S)CC1 | 44.7%
CCn1c(-c2cccs2)nn(CN2CCN(c3ccccc3)CC2)c1=S | 52.2%
CCn1c(-c2cccs2)nn(CN2CCC(C)CC2)c1=S | 49.2%
